One molecule from ChEMBL document CHEMBL4351018, “Novel phenanthridin-6(5H)-one derivatives as potent and selective BET bromodomain inhibitors: Rational design, synthesis and biological evaluation” (Eur J Med Chem, 2019) can be followed below.

SMILES strings stand for the structures. Where only a bound is given, the exact number is not on record here.

Series [1] can be described thus: Half life in Sprague-Dawley rat at 10 mg/kg, po measured for 0.083 to 24 hrs by LC-MS/MS analysis. Format: ADME, organism-based. Conditions: in vivo.
For series [2], the system named is A549. The series can be described thus: Induction of apoptosis in human A549 cells assessed as late apoptotic cells at 0.3 uM incubated for 48 hrs by annexin V-FITC/PI double staining based flow cytometric analysis (reference value: 0.039%). Format: functional.
Series [3] deals with A549. The series can be described thus: Induction of apoptosis in human A549 cells assessed as necrotic cells at 1.0 uM incubated for 48 hrs by annexin V-FITC/PI double staining based flow cytometric analysis (reference value: 0%). Format: functional.
Series [4] in a line: MRT (0 to t) in Sprague-Dawley rat at 2.5 mg/kg, iv measured for 0.083 to 24 hrs by LC-MS/MS analysis. Conditions: in vivo. Format: ADME, organism-based.
Series [5] in a line: AUC (0 to t) in Sprague-Dawley rat at 10 mg/kg, po measured for 0.083 to 24 hrs by LC-MS/MS analysis. Format: ADME, organism-based. Also on record: time 0.083-24 hr, dose 10 mg/kg, route oral. The conditions noted are these: in vivo.
Series [6] concerns A549. The series can be described thus: Antiproliferative activity against human A549 cells incubated for 48 hrs by MTT assay. Format: functional, cell-based. The conditions noted are these: A549, 48 h. A digest of the protocol: (§1)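 Cells kept in DMEM or RPMI 1640 with 10% FBS at 37 °C, 5% CO2. MTT added for 4 h at 37 °C, formazan dissolved in DMSO, OD read at 570 nm. Survival % taken relative to blank and control wells. Triplicate runs; IC50 from curve fit.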

Series [7] in a line: Half life in Sprague-Dawley rat at 2.5 mg/kg, iv measured for 0.083 to 24 hrs by LC-MS/MS analysis. Format: ADME, organism-based. The conditions noted are these: in vivo.
The target in series [8] is Bromodomain-containing protein 4 (Homo sapiens, UniProt O60885). The series can be described thus: Binding affinity to recombinant human His-tagged BRD4 bromodomain 2 expressed in […] insect cells using biotinylated H4(1 to 21)K5/8/12/16Ac peptide as substrate at 20 uM preincubated for 30 mins followed by substrate addition and measured after 30 mins by Alpha screen assay relative to control.

The target in series [9] is T1, Bromodomain-containing protein 9 (Homo sapiens) (UniProt Q9H8M2).
T1 sequence (whole entry): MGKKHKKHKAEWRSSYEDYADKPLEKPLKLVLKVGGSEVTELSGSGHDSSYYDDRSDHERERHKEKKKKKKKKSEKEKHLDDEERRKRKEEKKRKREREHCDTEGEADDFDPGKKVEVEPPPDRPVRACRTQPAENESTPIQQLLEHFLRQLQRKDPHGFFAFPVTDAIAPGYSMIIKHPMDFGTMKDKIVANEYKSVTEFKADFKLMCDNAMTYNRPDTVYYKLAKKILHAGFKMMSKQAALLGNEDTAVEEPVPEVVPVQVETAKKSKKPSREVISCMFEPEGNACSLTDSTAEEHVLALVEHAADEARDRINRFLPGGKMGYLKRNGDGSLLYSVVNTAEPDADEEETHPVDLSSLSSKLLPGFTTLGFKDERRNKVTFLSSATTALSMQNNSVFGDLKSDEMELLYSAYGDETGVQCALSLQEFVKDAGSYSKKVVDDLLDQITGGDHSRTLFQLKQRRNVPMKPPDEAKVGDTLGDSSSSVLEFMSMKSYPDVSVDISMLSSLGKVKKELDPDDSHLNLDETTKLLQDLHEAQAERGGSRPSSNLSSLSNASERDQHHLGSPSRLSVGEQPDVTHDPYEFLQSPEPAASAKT
The series can be described thus: Binding affinity to BRD9 (unknown origin) at 20 uM by Alpha screen assay relative to control.

Series [10] is described as follows: Oral bioavailability in Sprague-Dawley rat at 10 mg/kg measured for 0.083 to 24 hrs by LC-MS/MS analysis. Format: ADME, organism-based. Conditions: in vivo.
The test system of series [11] is A549. The series can be described thus: Induction of apoptosis in human A549 cells assessed as early apoptotic cells at 1.0 uM incubated for 48 hrs by annexin V-FITC/PI double staining based flow cytometric analysis (reference value: 1.76%). Format: functional.
In the next series the test system is SGC-7901. The series can be described thus: Antiproliferative activity against human SGC7901 cells incubated for 48 hrs by MTT assay. Format: functional, cell-based. The conditions noted are these: SGC-7901, 48 h. A digest of the protocol:
as §1

Series [12] has as its target Bromodomain-containing protein 3 (Homo sapiens) (UniProt Q15059). The series can be described thus: Binding affinity to BRD3 bromodomain 1 (unknown origin) at 20 uM by Alpha screen assay relative to control.
The subject of series [13] is A549. The series can be described thus: Induction of apoptosis in human A549 cells assessed as viable cells at 1.0 uM incubated for 48 hrs by annexin V-FITC/PI double staining based flow cytometric analysis (reference value: 98.2%). Format: functional. The conditions noted are these: A549, 48 h, read-out: Activity.
Series [14] concerns the target Bromodomain-containing protein 2 (Homo sapiens) (UniProt P25440). The series can be described thus: Binding affinity to BRD2 bromodomain 1 (unknown origin) at 20 uM by Alpha screen assay relative to control.

Sequence of Bromodomain-containing protein 3 (Homo sapiens) (Q15059 2-726 limits assumed): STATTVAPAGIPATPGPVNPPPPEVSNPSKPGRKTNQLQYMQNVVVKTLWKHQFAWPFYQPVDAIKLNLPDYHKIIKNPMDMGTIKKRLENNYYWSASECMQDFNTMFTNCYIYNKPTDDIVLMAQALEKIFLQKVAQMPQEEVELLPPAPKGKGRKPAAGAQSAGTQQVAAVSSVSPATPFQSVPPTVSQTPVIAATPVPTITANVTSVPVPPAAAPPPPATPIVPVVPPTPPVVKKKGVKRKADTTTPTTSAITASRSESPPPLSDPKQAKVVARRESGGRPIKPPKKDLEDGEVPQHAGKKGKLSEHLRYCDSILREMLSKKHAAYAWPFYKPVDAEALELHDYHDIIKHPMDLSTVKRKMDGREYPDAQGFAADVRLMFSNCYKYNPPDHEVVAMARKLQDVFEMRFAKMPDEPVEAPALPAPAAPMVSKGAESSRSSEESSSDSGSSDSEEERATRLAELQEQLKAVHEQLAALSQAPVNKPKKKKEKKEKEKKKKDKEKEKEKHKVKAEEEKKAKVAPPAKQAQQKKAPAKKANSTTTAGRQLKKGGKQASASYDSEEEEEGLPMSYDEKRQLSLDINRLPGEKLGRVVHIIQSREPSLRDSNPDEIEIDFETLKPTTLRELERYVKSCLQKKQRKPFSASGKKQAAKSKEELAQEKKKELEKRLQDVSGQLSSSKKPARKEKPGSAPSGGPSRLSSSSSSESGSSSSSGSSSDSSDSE
Sequence of Bromodomain-containing protein 2 (Homo sapiens) (P25440 whole entry, looked up): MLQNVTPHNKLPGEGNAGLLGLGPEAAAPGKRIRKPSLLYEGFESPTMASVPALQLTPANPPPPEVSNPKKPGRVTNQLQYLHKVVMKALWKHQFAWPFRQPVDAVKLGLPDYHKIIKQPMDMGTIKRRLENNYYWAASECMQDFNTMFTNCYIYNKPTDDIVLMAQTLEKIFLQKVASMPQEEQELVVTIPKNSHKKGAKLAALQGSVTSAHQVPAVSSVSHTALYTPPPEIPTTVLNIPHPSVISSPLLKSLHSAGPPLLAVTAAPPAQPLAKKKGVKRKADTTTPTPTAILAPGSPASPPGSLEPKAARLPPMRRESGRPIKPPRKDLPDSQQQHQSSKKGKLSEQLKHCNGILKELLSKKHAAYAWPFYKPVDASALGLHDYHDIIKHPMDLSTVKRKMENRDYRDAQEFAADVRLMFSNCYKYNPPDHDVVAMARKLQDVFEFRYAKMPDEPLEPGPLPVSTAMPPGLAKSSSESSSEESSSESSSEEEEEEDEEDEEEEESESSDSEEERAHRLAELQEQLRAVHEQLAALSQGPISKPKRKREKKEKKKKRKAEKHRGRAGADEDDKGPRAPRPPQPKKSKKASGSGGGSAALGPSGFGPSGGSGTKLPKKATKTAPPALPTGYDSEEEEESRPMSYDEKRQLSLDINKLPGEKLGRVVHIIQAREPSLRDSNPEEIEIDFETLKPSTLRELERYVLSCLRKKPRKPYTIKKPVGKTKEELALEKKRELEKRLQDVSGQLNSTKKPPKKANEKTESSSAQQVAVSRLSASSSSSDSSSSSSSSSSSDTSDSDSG

Regarding `COc1ccc(Cl)cc1S(=O)(=O)Nc1ccc2[nH]c(=O)c3ccccc3c2c1`, the figures for the half-life in series [1] and in series [7] were 3.87 h and 10.4 h, respectively. For the same molecule, the Activity with A549 [2] was 2.63%; in the series on A549 [3], 0.044%; in [8], above 70%; in [9], above 30%; in the series on A549 [11], 47.8%; in series [12], above 70%. For the same molecule, the Activity in series [14] is above 70%. Further, the MRT last in series [4] stood at 7.93 h. The AUC(0-t) in series [5] was determined as 566 ng·h/mL. Moreover, the IC50 with A549 [6] turned out to be 0.75 µM; in the series with SGC-7901, 5.35 µM. Also, in [10], the bioavailability amounted to 36.6%. Besides, in the series with A549 [13], the viability at 1 µM stood at 46.1%.
